The list is not random: actives were taken first. Their share in the collection is about 2.6%.
miR-122 sensor: miR-122 inhibition in Huh7 cells; activation (reporter increase), % at 12.5 µM; Huh7 miR-122 Renilla luciferase sensor, 48 h; neutral wells = 0, positive control = 100; 0.3% of 340,000 active;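 active = mean replicate activation score at least 90 and every replicate individually at or above 90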;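 note: higher luciferase means less miR-122 activity so hits act as miR-122 inhibitors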
FN deposition inh: fibronectin deposition inhibition | 0.086% of 350,000 active | AID 743247 | AH1F fibroblasts, Alexa488-fibronectin deposition fluorescence, overnight | inhibition, % at 12.6 µM;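 active = mean inhibition across replicates of 30% or more, regardless of how many single replicates reach that level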;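 note: positive control wells lacked labelled fibronectin entirely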
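Material: AH1F fibroblasts assembling fluorescent fibronectin matrix; amount: 10000 AH1F cells/well; medium: DMEM, 2% serum; reagent: Alexa488-fibronectin, 24 nM final in well; dosing: single compound dose, delivered by pin transfer; incubation: 1 h adhesion, overnight exposure; detection: fluorescence after three HBSS washes, excitation 485 nm, emission 525 nm; measure: fibronectin deposition inhibition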
Vif imaging: HIV Vif inhibition; 0.35% of 340,000 active; AID 602346; inhibition, % at 7.49 µM; HEK293T cells, Vif self-association by quenched fluorescence, imaging, 24 h; in the data active = inhibition above about 50%, passing the limit was not always enough
rRNA inh HTS: inhibits bacterial ribosomal RNA function over humanized ribosomes | E. coli WT GFP vs humanized-ribosome RFP mutants, fluorescence, 24 h; active compounds read low; DMSO median 0, no signal -100 | GFP signal change (wild-type ribosome), % (test concentration not listed) | 1.6% of 350,000 active | AID 720706;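 active = significant combined selectivity score with lowered wild-type GFP, culture density cut under 30%, mutant RFP and density less affected; inactive = any of these conditions unmet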
HIV Env fusion: HIV envelope-mediated fusion inhibition | inhibition, % at 12.3 µM | 1.1% of 360,000 active | HeLa-JRFL Env/CEM21 cell fusion, luciferase;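 active = mean replicate inhibition score of at least 50 and every replicate individually at or above 50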;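 note: 0% = plate neutral controls and 100% = maraviroc near 300 nM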
S100A4 inh HTS: blocks human S100A4 binding to myosin IIA peptide | P26447 | S100A4/TAMRA-MyoIIA peptide fluorescence polarization | inhibition, % at 10.7 µM | 0.14% of 360,000 active;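 active = mean inhibition of at least 70% across replicates, with every replicate also reaching that level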
Target sequence (P26447 whole entry, looked up): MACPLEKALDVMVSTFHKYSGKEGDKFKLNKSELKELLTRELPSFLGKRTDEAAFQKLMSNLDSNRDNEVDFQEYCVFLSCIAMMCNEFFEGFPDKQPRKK
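assay system = human S100A4 monomer with TAMRA-labelled myosin IIA peptide | also added = labelled myosin peptide probe, 5 nM | incubation = 5 min between mix addition and reading | control set = DMSO and TFP controls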
Active calls of the source: *; [ ] = remark or other dose.

How did CCNC(=O)C[C@@H]1CC[C@@H]2[C@H](COc3ccc(NC(=O)c4cscn4)cc3C(=O)N2C)O1 do in these assays?
miR-122 sensor: -3[16.7 µM]; FN deposition inh: -2; rRNA inh HTS: 1; HIV Env fusion: -9[16.7 µM]; S100A4 inh HTS: 12

What do the screens show for `CCOC(=O)[C@@H]1[C@H]2COc3cc(OC)ccc3[C@@H]2N2C(=O)N(c3cccc(C)c3)C(=O)[C@]12C`?
miR-122 sensor: -5; FN deposition inh: -1; Vif imaging: 4; rRNA inh HTS: 4; HIV Env fusion: -19; S100A4 inh HTS: 87*

Results for COc1cccc(NC(=O)C[C@H]2CC[C@H]3[C@H](COc4ccc(NC(=O)C5CCCC5)cc4C(=O)N3C)O2)c1 ?
FN deposition inh: 1; rRNA inh HTS: -1

What do the screens show for `O=C(/C=C/c1ccco1)NC(=S)NNC(=O)c1ccco1`?
miR-122 sensor: 2; rRNA inh HTS: -26*; S100A4 inh HTS: 2

Results for CC1CC(CC(=O)Nc2nc(-c3ccccc3)cs2)C(=O)O1 (stereo unspecified) ?
miR-122 sensor: 6; FN deposition inh: -25; Vif imaging: -2; rRNA inh HTS: -24*; HIV Env fusion: -5; S100A4 inh HTS: 4

Results for COC(=O)\C(C(C)=O)=C(/C=C/C=C/N(C)C)N(C)C ?
miR-122 sensor: -5; FN deposition inh: 4; Vif imaging: 62*; HIV Env fusion: 9

How did Cc1nn(Cc2ccc(Cl)cc2)c(C)c1NC(=O)c1noc2c1CCCCC2 do in these assays?
miR-122 sensor: -6; Vif imaging: -6; S100A4 inh HTS: 3

What do the screens show for `CCCN(CCC)CCCNc1ccc(C(=O)Nc2cccc(OC)c2)cc1[N+](=O)[O-]`?
miR-122 sensor: -5; FN deposition inh: 5; Vif imaging: -15; rRNA inh HTS: -10; HIV Env fusion: 23; S100A4 inh HTS: 1

How did O=C(Nc1cc(Br)ccc1O)C1CC(c2c(F)cccc2Cl)=NO1 (stereo unspecified) do in these assays?
miR-122 sensor: 64; FN deposition inh: 5; Vif imaging: -5; rRNA inh HTS: -36*; HIV Env fusion: -2; S100A4 inh HTS: -5

What do the screens show for `FC(F)(F)c1nnc(-c2ccccc2)nc1Oc1ccc(Cl)cc1Cl`?
miR-122 sensor: -2; Vif imaging: 51*

What do the screens show for `Cc1ccc(-n2nc3c(N4CCC(C(=O)NCCc5cccs5)CC4)nnc(C)c3c2C)cc1`?
FN deposition inh: 14; Vif imaging: 51*; rRNA inh HTS: 7; HIV Env fusion: 12; S100A4 inh HTS: -2

What do the screens show for `COc1cccc(C(=O)Nc2nc3ccccc3s2)c1`?
miR-122 sensor: -7; FN deposition inh: 2; Vif imaging: -5; rRNA inh HTS: -30*; HIV Env fusion: -153; S100A4 inh HTS: 6

How did Cc1ccccc1-c1ccc2c(c1)O[C@H](CN(C)Cc1ccc(C(=O)O)cc1)[C@H](C)CN([C@H](C)CO)S2(=O)=O do in these assays?
miR-122 sensor: 9[16.7 µM]; FN deposition inh: -1; rRNA inh HTS: -3; S100A4 inh HTS: 0

Results for O=[N+]([O-])c1cc(Br)cc(C=Nc2ccc3c(c2)OCO3)c1O ?
miR-122 sensor: 2; FN deposition inh: -3; Vif imaging: 2; rRNA inh HTS: -30*; HIV Env fusion: -1; S100A4 inh HTS: -5

How did CCCNC(=O)N1CC2(CN(C(=O)COC)C2)c2c(n(C)c3cc(OC)ccc23)[C@H]1CO do in these assays?
rRNA inh HTS: -2; S100A4 inh HTS: 3

Results for Cc1nn2c(COc3ccc(NC(=O)C(C)C)cc3)nnc2c2ccccc12 ?
FN deposition inh: -2; Vif imaging: 3; rRNA inh HTS: 11; HIV Env fusion: -11; S100A4 inh HTS: -3

How did O=C(Nc1nc(-c2ccco2)c(-c2ccco2)s1)C1CCC1 do in these assays?
miR-122 sensor: 1; FN deposition inh: -1; Vif imaging: 5; rRNA inh HTS: 11; S100A4 inh HTS: -7

What do the screens show for `COC(=O)[C@]12C[C@H](CC(=O)NCC34CC5CC(CC(C5)C3)C4)C(=O)N(CCC3=CCCCC3)C1=C[C@H](C(C)(C)C)O[C@@H]2C`?
FN deposition inh: 11; rRNA inh HTS: 7; HIV Env fusion: 53; S100A4 inh HTS: 1

Results for CCn1c(=O)c([N+](=O)[O-])c(NCc2ccco2)c2ccccc21 ?
miR-122 sensor: -4; FN deposition inh: -7; Vif imaging: -4; rRNA inh HTS: 4; HIV Env fusion: 13; S100A4 inh HTS: -2

Results for C[C@@H]1CN([C@@H](C)CO)C(=O)c2cccc(NC(=O)Nc3ccc4c(c3)OCO4)c2O[C@@H]1CN(C)S(=O)(=O)c1ccccc1 ?
miR-122 sensor: 5[16.7 µM]; rRNA inh HTS: -1; HIV Env fusion: 2[16.7 µM]; S100A4 inh HTS: -1

Results for C[C@@H]1CN([C@@H](C)CO)C(=O)c2cccc(NC(=O)C3CCCCC3)c2O[C@H]1CN(C)CC1CCCCC1 ?
miR-122 sensor: 1[16.7 µM]; rRNA inh HTS: 1; HIV Env fusion: 63*[16.7 µM]; S100A4 inh HTS: 0

Results for CCCc1cc(C(=O)Nc2cccc3ccccc23)n(C)n1 ?
miR-122 sensor: 5; FN deposition inh: -17; Vif imaging: -7; rRNA inh HTS: -30*; HIV Env fusion: 1; S100A4 inh HTS: -4

What do the screens show for `Cc1ccc(S(=O)(=O)N(C)C[C@@H]2Oc3ccc(NC(=O)Nc4ccc5c(c4)OCO5)cc3CC(=O)N([C@@H](C)CO)C[C@@H]2C)cc1`?
miR-122 sensor: 113*[16.7 µM]; rRNA inh HTS: 4; HIV Env fusion: -137[16.7 µM]; S100A4 inh HTS: 2

What do the screens show for `O=C(Nc1ccn(Cc2ccccc2F)n1)c1ccc(COc2ccc(Br)cc2)cc1`?
miR-122 sensor: -25; FN deposition inh: 21; Vif imaging: -23; HIV Env fusion: 87*

How did C[C@@H]1CN([C@H](C)CO)S(=O)(=O)c2ccc(-c3cccnc3)cc2O[C@H]1CN(C)Cc1cncnc1 do in these assays?
miR-122 sensor: 0[16.7 µM]; FN deposition inh: -68; rRNA inh HTS: -2; HIV Env fusion: 9[16.7 µM]; S100A4 inh HTS: 0

How did Fc1ccc(-c2csc3ncnc(N4CCN(Cc5ccccc5)CC4)c23)cc1 do in these assays?
miR-122 sensor: -2; FN deposition inh: 5; Vif imaging: 2; rRNA inh HTS: -23*; HIV Env fusion: 3; S100A4 inh HTS: 5

What do the screens show for `CO[C@@H]1CC[C@H]2CCOc3ccc(C#N)cc3C(=O)N(C)C[C@@H](C)C(=O)N(C)C[C@@H]1O2`?
FN deposition inh: -1; rRNA inh HTS: 1; HIV Env fusion: 9[16.7 µM]; S100A4 inh HTS: 6

How did O=[N+]([O-])c1ccccc1/C=C/C=N/n1c(-c2ccccc2F)n[nH]c1=S do in these assays?
miR-122 sensor: 15; FN deposition inh: 0; Vif imaging: 1; rRNA inh HTS: -21*; HIV Env fusion: -4; S100A4 inh HTS: -3
